ChEMBL document CHEMBL3045650, “Design, synthesis, and 3D-QSAR analysis of novel 1,3,4-oxadiazol-2(3H)-ones as protoporphyrinogen oxidase inhibitors” (J Agric Food Chem, 2010)

Experiments:
Eclipta prostrata [1] = test: Post-emergence herbicidal activity against Eclipta prostrata assessed as growth inhibition at emulsified concentrate of 37.5 g/ai ha after 15 days by greenhouse test; type: functional
Summary of the method: (§1)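 Compounds were made up as 100 g/L emulsifiable concentrates in DMF with Tween-80, then diluted in water. About 20 seeds were sown 1-3 cm deep in pots and grown in a greenhouse at 15-30 °C and 50% relative humidity. Sprays were applied postemergence at the two-leaf stage. Untreated and DMF + Tween-80 solvent controls were included. Injury was scored visually 15 days after treatment, with three replicates per treatment.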

Cyperus iria [2] = test: Post-emergence herbicidal activity against Cyperus iria assessed as growth inhibition at emulsified concentrate of 150 g/ai ha after 15 days by greenhouse test; type: functional
Amaranthus retroflexus [3] = test: Post-emergence herbicidal activity against Amaranthus retroflexus assessed as growth inhibition at emulsified concentrate of 75 g/ai ha after 15 days by greenhouse test; type: functional; summary of the method: as §1
Rumex acetosa [4] = test: Post-emergence herbicidal activity against Rumex acetosa assessed as growth inhibition at emulsified concentrate of 37.5 g/ai ha after 15 days by greenhouse test; type: functional
Rumex acetosa [5] = test: Post-emergence herbicidal activity against Rumex acetosa assessed as growth inhibition at emulsified concentrate of 75 g/ai ha after 15 days by greenhouse test; type: functional
Abutilon theophrasti [6] = test: Post-emergence herbicidal activity against Abutilon theophrasti (velvetleaf) assessed as growth inhibition at emulsified concentrate of 75 g/ai ha after 15 days by greenhouse test; type: functional
Brassica juncea [7] = test: Post-emergence herbicidal activity against Brassica juncea assessed as growth inhibition at emulsified concentrate of 75 g/ai ha after 15 days by greenhouse test; type: functional; summary of the method: as §1
Brassica juncea [8] = test: Post-emergence herbicidal activity against Brassica juncea assessed as growth inhibition at emulsified concentrate of 37.5 g/ai ha after 15 days by greenhouse test; type: functional; summary of the method: as §1
Digitaria sanguinalis = test: Post-emergence herbicidal activity against Digitaria sanguinalis (hairy crabgrass) assessed as growth inhibition at emulsified concentrate of 150 g/ai ha after 15 days by greenhouse test; type: functional
Summary of the method: (§2)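 About 20 seeds sown 1–3 cm deep, grown at 15–30 °C and 50% RH. Monocot seedlings sprayed postemergence at the one-leaf stage with a 100 g/L emulsifiable concentrate (DMF/Tween-80) diluted in water, 150 g ai/ha. Untreated and solvent controls included. Visual rating at 15 days, three replicates.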

Abutilon theophrasti [9] = test: Post-emergence herbicidal activity against Abutilon theophrasti (velvetleaf) assessed as growth inhibition at emulsified concentrate of 150 g/ai ha after 15 days by greenhouse test; type: functional
Amaranthus retroflexus [10] = test: Post-emergence herbicidal activity against Amaranthus retroflexus assessed as growth inhibition at emulsified concentrate of 37.5 g/ai ha after 15 days by greenhouse test; type: functional; summary of the method: as §1
Poa annua = test: Post-emergence herbicidal activity against Poa annua assessed as growth inhibition at emulsified concentrate of 150 g/ai ha after 15 days by greenhouse test; type: functional; summary of the method: as §2
Polygonum humifusum [11] = test: Post-emergence herbicidal activity against Polygonum humifusum assessed as growth inhibition at emulsified concentrate of 75 g/ai ha after 15 days by greenhouse test; type: functional
Brassica juncea [12] = test: Post-emergence herbicidal activity against Brassica juncea assessed as growth inhibition at emulsified concentrate of 150 g/ai ha after 15 days by greenhouse test; type: functional
Summary of the method: (§3)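 About 20 seeds sown 1–3 cm deep, grown at 15–30 °C and 50% RH. Dicot seedlings sprayed postemergence at the two-leaf stage with a 100 g/L emulsifiable concentrate (DMF/Tween-80) diluted in water, 150 g ai/ha. Untreated and solvent controls included. Visual rating at 15 days, three replicates.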

Echinochloa crus-galli = test: Post-emergence herbicidal activity against Echinochloa crus-galli (barnyard grass) assessed as growth inhibition at emulsified concentrate of 150 g/ai ha after 15 days by greenhouse test; type: functional; summary of the method: as §2
Polygonum humifusum [13] = test: Post-emergence herbicidal activity against Polygonum humifusum assessed as growth inhibition at emulsified concentrate of 150 g/ai ha after 15 days by greenhouse test; type: functional
Cyperus iria [14] = test: Post-emergence herbicidal activity against Cyperus iria assessed as growth inhibition at emulsified concentrate of 37.5 g/ai ha after 15 days by greenhouse test; type: functional
[15] = molecular target: T1, Protoporphyrinogen oxidase (Homo sapiens, UniProt P50336); test: Inhibition of Homo sapiens (human) recombinant protoporphyrinogen oxidase expressed in Escherichia coli JM109 assessed as oxidation of protoporphyrinogen IX substrate by fluorescence assay
T1 sequence (P50336 whole entry): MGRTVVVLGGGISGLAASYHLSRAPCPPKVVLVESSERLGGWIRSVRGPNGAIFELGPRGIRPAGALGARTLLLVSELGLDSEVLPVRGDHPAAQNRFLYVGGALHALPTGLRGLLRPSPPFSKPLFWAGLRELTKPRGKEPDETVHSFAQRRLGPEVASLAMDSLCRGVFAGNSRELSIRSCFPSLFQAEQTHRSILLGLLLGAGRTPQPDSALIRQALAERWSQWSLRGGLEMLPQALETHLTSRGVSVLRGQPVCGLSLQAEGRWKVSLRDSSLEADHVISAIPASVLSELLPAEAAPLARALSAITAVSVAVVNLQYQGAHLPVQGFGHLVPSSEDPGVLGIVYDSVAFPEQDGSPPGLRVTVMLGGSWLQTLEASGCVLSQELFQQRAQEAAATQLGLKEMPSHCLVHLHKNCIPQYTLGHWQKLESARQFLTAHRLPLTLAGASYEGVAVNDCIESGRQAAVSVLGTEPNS

Polygonum humifusum [16] = test: Post-emergence herbicidal activity against Polygonum humifusum assessed as growth inhibition at emulsified concentrate of 37.5 g/ai ha after 15 days by greenhouse test; type: functional
Cyperus iria [17] = test: Post-emergence herbicidal activity against Cyperus iria assessed as growth inhibition at emulsified concentrate of 75 g/ai ha after 15 days by greenhouse test; type: functional
Eclipta prostrata [18] = test: Post-emergence herbicidal activity against Eclipta prostrata assessed as growth inhibition at emulsified concentrate of 75 g/ai ha after 15 days by greenhouse test; type: functional; summary of the method: as §1
Eclipta prostrata [19] = test: Post-emergence herbicidal activity against Eclipta prostrata assessed as growth inhibition at emulsified concentrate of 150 g/ai ha after 15 days by greenhouse test; type: functional; summary of the method: as §3
Rumex acetosa [20] = test: Post-emergence herbicidal activity against Rumex acetosa assessed as growth inhibition at emulsified concentrate of 150 g/ai ha after 15 days by greenhouse test; type: functional
Abutilon theophrasti [21] = test: Post-emergence herbicidal activity against Abutilon theophrasti (velvetleaf) assessed as growth inhibition at emulsified concentrate of 37.5 g/ai ha after 15 days by greenhouse test; type: functional
Amaranthus retroflexus [22] = test: Post-emergence herbicidal activity against Amaranthus retroflexus assessed as growth inhibition at emulsified concentrate of 150 g/ai ha after 15 days by greenhouse test; type: functional; summary of the method: as §3

SMILES	inhibition (INH) (Eclipta prostrata [1]) [%]	inhibition (INH) (Cyperus iria [2]) [%]	inhibition (INH) (Amaranthus retroflexus [3]) [%]	inhibition (INH) (Rumex acetosa [4]) [%]	inhibition (INH) (Rumex acetosa [5]) [%]	inhibition (INH) (Abutilon theophrasti [6]) [%]	inhibition (INH) (Brassica juncea [7]) [%]	inhibition (INH) (Brassica juncea [8]) [%]	inhibition (INH) (Digitaria sanguinalis) [%]	inhibition (INH) (Abutilon theophrasti [9]) [%]	inhibition (INH) (Amaranthus retroflexus [10]) [%]	inhibition (INH) (Poa annua) [%]	inhibition (INH) (Polygonum humifusum [11]) [%]	inhibition (INH) (Brassica juncea [12]) [%]	inhibition (INH) (Echinochloa crus-galli) [%]	inhibition (INH) (Polygonum humifusum [13]) [%]	inhibition (INH) (Cyperus iria [14]) [%]	Ki [15] [nM]	inhibition (INH) (Polygonum humifusum [16]) [%]	inhibition (INH) (Cyperus iria [17]) [%]	other results
CCOC(=O)CSc1nc2cc(-n3nc(C(C)(C)C)oc3=O)c(F)cc2s1	0	70	50	50	50	0	50	0	0	0	50	0	70	50	0	80	60	1580	70	70	inhibition (INH) (Eclipta prostrata [18]): 0%; inhibition (INH) (Eclipta prostrata [19]): 50%; inhibition (INH) (Rumex acetosa [20]): 70%; inhibition (INH) (Abutilon theophrasti [21]): 0%; inhibition (INH) (Amaranthus retroflexus [22]): 90%
CCOC(=O)CCSc1nc2cc(-n3nc(C(C)(C)C)oc3=O)c(Cl)cc2s1	50	60	60	60	70	0	60	60	0	0	50	0	70	70	0	70	40	250	70	50	inhibition (INH) (Eclipta prostrata [18]): 60%; inhibition (INH) (Eclipta prostrata [19]): 60%; inhibition (INH) (Rumex acetosa [20]): 70%; inhibition (INH) (Abutilon theophrasti [21]): 0%; inhibition (INH) (Amaranthus retroflexus [22]): 80%
COC(=O)CSc1nc2cc(-n3nc(C(C)(C)C)oc3=O)c(Br)cc2s1	0	50	60	40	50	0	0	0	0	0	50	0	70	0	0	70	40	7460	60	40	inhibition (INH) (Eclipta prostrata [18]): 0%; inhibition (INH) (Eclipta prostrata [19]): 0%; inhibition (INH) (Rumex acetosa [20]): 60%; inhibition (INH) (Abutilon theophrasti [21]): 0%; inhibition (INH) (Amaranthus retroflexus [22]): 80%
CC(C)OC(=O)CSc1nc2cc(-n3nc(C(C)(C)C)oc3=O)c(F)cc2s1	0	60	85	50	60	0	50	40	0	0	0	0	40	40	0	60	50	1170	40	50	inhibition (INH) (Eclipta prostrata [18]): 0%; inhibition (INH) (Eclipta prostrata [19]): 70%; inhibition (INH) (Rumex acetosa [20]): 70%; inhibition (INH) (Abutilon theophrasti [21]): 0%; inhibition (INH) (Amaranthus retroflexus [22]): 90%
CCOC(=O)C(C)Sc1nc2cc(-n3nc(C(C)(C)C)oc3=O)c(F)cc2s1 (stereo not given)	80	100	60	95	95	100	70	70	50	100	60	0	70	75	0	70	90	1420	60	90	inhibition (INH) (Eclipta prostrata [18]): 85%; inhibition (INH) (Eclipta prostrata [19]): 95%; inhibition (INH) (Rumex acetosa [20]): 100%; inhibition (INH) (Abutilon theophrasti [21]): 80%; inhibition (INH) (Amaranthus retroflexus [22]): 90%
CCOC(=O)CCCSc1nc2cc(-n3nc(C(C)(C)C)oc3=O)c(F)cc2s1	50	70	80	50	60	0	50	50	0	50	60	0	80	50	0	80	60	700	50	60	inhibition (INH) (Eclipta prostrata [18]): 60%; inhibition (INH) (Eclipta prostrata [19]): 70%; inhibition (INH) (Rumex acetosa [20]): 70%; inhibition (INH) (Abutilon theophrasti [21]): 0%; inhibition (INH) (Amaranthus retroflexus [22]): 90%
CCOC(=O)C(C)Sc1nc2cc(-n3nc(C(C)(C)C)oc3=O)c(Cl)cc2s1 (stereo not given)	0	70	100	0	30	0	0	0	0	0	60	0	60	50	0	70	60	1690	40	60	inhibition (INH) (Eclipta prostrata [18]): 40%; inhibition (INH) (Eclipta prostrata [19]): 70%; inhibition (INH) (Rumex acetosa [20]): 60%; inhibition (INH) (Abutilon theophrasti [21]): 0%; inhibition (INH) (Amaranthus retroflexus [22]): 100%
